Data set [1] is filed under the species Rattus norvegicus. Briefly: Toxicity (Ames Salmonella Test) in the presence of rat liver S-9 fraction in TA-100 strain at a conc. of 1000 ug (4*10e6 dilution). It is filed as organism-based. A digest of the protocol:
(§1)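 TA-100 bacteria are exposed to varying compound concentrations for 30 min at 37 °C. They are then diluted to about 10³ bacteria/mL and plated on histidine-enriched (4.5 mM) agar. Surviving colonies are counted.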

For data set [2], the species on record is Rattus norvegicus. As to the kind of experiment: Mutagenic activity (Ames Salmonella Test) in the presence of rat liver S-9 fraction in TA-100 strain. Type of data set: functional. An outline of the steps: (§2)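 Liver 9000g supernatant (1.0 mg protein, PBS-diluted, filtered) plus NADPH (1 mg/plate) went into histidine/biotin-supplemented top agar with overnight TA-98 or TA-100 culture. Compound in Me2SO was added last, with Me2SO as control. His+ revertants were counted after 40 h at 37 °C in the dark, averaging ≥2 plates.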

The species entered for data set [3] is Rattus norvegicus. As to the kind of experiment: Mutagenic activity (Ames Salmonella Test) in the presence of rat liver S-9 fraction in TA-100 strain at a conc. of 1000 ug. Type of data set: functional. A digest of the protocol: as §2
The species named for data set [4] is Rattus norvegicus. Briefly: Mutagenic activity (Ames Salmonella Test) in the presence of rat liver S-9 fraction in TA-98 strain. Type of data set: functional. A digest of the protocol: as §2
Data set [5] is filed under the species Rattus norvegicus. Briefly: Mutagenic activity (Ames Salmonella Test) in the presence of rat liver S-9 fraction in TA-98 strain at aconc. of 1000 ug. Type of data set: functional. An outline of the steps: (§3)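 Male Sprague-Dawley rats received Arochlor 1254 (500 mg/kg in corn oil) and were killed 48 h later. Liver 9000g supernatant (1.0 mg protein, PBS-diluted, filtered) plus NADPH (1 mg/plate) went into histidine/biotin-supplemented top agar with overnight TA-98 or TA-100 culture. Compound in Me2SO was added last, with Me2SO as control. His+ revertants were counted after 40 h at 37 °C in the dark, averaging ≥2 plates.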

The species named for data set [6] is Rattus norvegicus. Briefly: Toxicity (Ames Salmonella Test) in the presence of rat liver S-9 fraction in TA-100 strain (4*10e6 dilution). It is filed as organism-based. An outline of the steps: as §1
The species named for data set [7] is Rattus norvegicus. Briefly: Toxicity (Ames Salmonella Test) in the presence of rat liver S-9 fraction in TA-100 strain (4*10e7 dilution). Type of data set: organism-based. An outline of the steps: as §1
Data set [8] is filed under the species Rattus norvegicus. Briefly: Mutagenic activity (Ames Salmonella Test) in the presence of rat liver S-9 fraction in TA-100 strain at a conc. of 500 ug. It is filed as functional. A digest of the protocol: as §3
The species entered for data set [9] is Rattus norvegicus. As to the kind of experiment: Mutagenic activity (Ames Salmonella Test) in the presence of rat liver S-9 fraction in TA-98 strain at a conc. of 1000 ug. It is filed as functional. A digest of the protocol:
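Plate-incorporation reversion assay in TA-98 from an overnight nutrient-broth culture (2–3 × 10⁹ bacteria/mL). The compound is in Me₂SO, added last to top agar at 45 °C. NADPH 1 mg/plate. His⁺ revertants are counted after 40 h at 37 °C in the dark.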

The species entered for data set [10] is Rattus norvegicus. Briefly: Mutagenic activity (Ames Salmonella Test) in the presence of rat liver S-9 fraction in TA-98 strain at a conc. of 500 ug. Type of data set: functional. An outline of the steps: as §3
Data set [11] is filed under the species Rattus norvegicus. As to the kind of experiment: Toxicity (Ames Salmonella Test) in the presence of rat liver S-9 fraction in TA-100 strain at a conc. of 500 ug (4*10e6 dilution). It is filed as organism-based. An outline of the steps:
as §1

For data set [12], the species on record is Rattus norvegicus. As to the kind of experiment: Toxicity (Ames Salmonella Test) in the presence of rat liver S-9 fraction in TA-100 strain at a conc. of 500 ug (4*10e7 dilution). Type of data set: organism-based. A digest of the protocol: as §1

As to `CC(C)N(O)CC(O)COc1cccc2ccccc12.O=C(O)C(=O)O` (stereo unspecified), the Toxicity in the data set listed under Rattus norvegicus [1] was 60; in the data set listed under Rattus norvegicus [6] it was 165; in the data set filed under Rattus norvegicus [7], 18. Moreover, the Mutagenicity was 143 in the data set filed under Rattus norvegicus [2], 61 in the data set listed under Rattus norvegicus [3], 18 in the data set listed under Rattus norvegicus [4] and 20 in the data set filed under Rattus norvegicus [5].

As for `Br.CC(C)N(O)CC(O)COc1cccc2ccccc12` (stereo unspecified), the Toxicity in the data set listed under Rattus norvegicus [1] is recorded as 183; in the data set filed under Rattus norvegicus [11], 265; in the data set listed under Rattus norvegicus [12], 28. Besides, the Mutagenicity in the data set listed under Rattus norvegicus [3] worked out at 134; in the data set listed under Rattus norvegicus [8] it was 117; in the data set listed under Rattus norvegicus [9], 8; in the data set filed under Rattus norvegicus [10] it was 12.

`CC(C)/[N+]([O-])=C/C(O)COc1cccc2ccccc12` (stereo unspecified): the Mutagenicity in the data set listed under Rattus norvegicus [2] came to 162; in the data set listed under Rattus norvegicus [4], 18. For the same molecule, the Toxicity in the data set listed under Rattus norvegicus [6] is 232.

On to `CC(C)NO` [ISOPROPYLHYDROXYLAMINE], for which the values for the Mutagenicity in the data set listed under Rattus norvegicus [2] and in the data set listed under Rattus norvegicus [4] were 150 and 18, respectively. In addition, the Toxicity in the data set listed under Rattus norvegicus [6] is reported as 230.

With `CC(C)N(CC(O)COc1cccc2ccccc12)N=O` (stereo unspecified), the Mutagenicity in the data set filed under Rattus norvegicus [2] was 137; in the data set listed under Rattus norvegicus [3] it was 131; in the data set filed under Rattus norvegicus [4] it was 14; in the data set listed under Rattus norvegicus [9], 13. For the same molecule, the values for the Toxicity in the data set filed under Rattus norvegicus [6] and in the data set listed under Rattus norvegicus [7] were 255 and 25, respectively.
